Measurements: ChEMBL document CHEMBL1687848, “In vitro effect of qnrA1, qnrB1, and qnrS1 genes on fluoroquinolone activity against isogenic Escherichia coli isolates with mutations in gyrA and parC” (2011)
Converted amounts (≈) assume the structure as drawn.

Experiments:
Type in all cases: functional
Escherichia coli [1] = experiment: Antibacterial activity against qnrS gene expressing Escherichia coli ATCC 25922 harboring ParC S80R mutant and pBK-QnrS1 by broth microdilution method
Escherichia coli [2] = experiment: Antibacterial activity against Escherichia coli ATCC 25922 harboring ParC S80R mutant by broth microdilution method
Escherichia coli [3] = experiment: Antibacterial activity against qnrS gene expressing Escherichia coli ATCC 25922 harboring GyrA S83L mutant and pBK-QnrS1 by broth microdilution method
Escherichia coli [4] = experiment: Antibacterial activity against qnrB gene expressing Escherichia coli ATCC 25922 harboring GyrA S83L mutant and pBK-QnrB1 by broth microdilution method
Escherichia coli [5] = experiment: Antibacterial activity against qnrA gene expressing Escherichia coli ATCC 25922 harboring GyrA S83L mutant and pBK-QnrA1 by broth microdilution method
Escherichia coli [6] = experiment: Antibacterial activity against qnrB gene expressing Escherichia coli ATCC 25922 harboring ParC S80R mutant and pBK-QnrB1 by broth microdilution method
Escherichia coli [7] = experiment: Antibacterial activity against qnrA gene expressing Escherichia coli ATCC 25922 harboring ParC S80R mutant and pBK-QnrA1 by broth microdilution method
Escherichia coli [8] = experiment: Antibacterial activity against Escherichia coli ATCC 25922 expressing qnrA gene and pBK-QnrA1 by broth microdilution method
Escherichia coli [9] = experiment: Antibacterial activity against Escherichia coli ATCC 25922 expressing qnrB gene and pBK-QnrB1 by broth microdilution method
Escherichia coli [10] = experiment: Antibacterial activity against Escherichia coli ATCC 25922 expressing qnrS gene and pBK-QnrS1 by broth microdilution method
Escherichia coli [11] = experiment: Antibacterial activity against Escherichia coli ATCC 25922 by broth microdilution method
Escherichia coli [12] = experiment: Antibacterial activity against Escherichia coli ATCC 25922 harboring GyrA S83L mutant by broth microdilution method
Escherichia coli [13] = experiment: Antibacterial activity against Escherichia coli ATCC 25922 harboring GyrA S83L mutant and ParC S80R mutant by broth microdilution method
Escherichia coli [14] = experiment: Antibacterial activity against qnrA gene expressing Escherichia coli ATCC 25922 harboring ParC S80R mutant, ParC S80R mutant and pBK-QnrA1 by broth microdilution method
Escherichia coli [15] = experiment: Antibacterial activity against qnrB gene expressing Escherichia coli ATCC 25922 harboring ParC S80R mutant, ParC S80R mutant and pBK-QnrB1 by broth microdilution method
Escherichia coli [16] = experiment: Antibacterial activity against qnrS gene expressing Escherichia coli ATCC 25922 harboring ParC S80R mutant, ParC S80R mutant and pBK-QnrS1 by broth microdilution method
Escherichia coli [17] = experiment: Antibacterial activity against Escherichia coli ATCC 25922 assessed as mutant prevention concentration
Escherichia coli [18] = experiment: Antibacterial activity against Escherichia coli ATCC 25922 expressing qnrA gene and pBK-QnrA1 assessed as mutant prevention concentration
Escherichia coli [19] = experiment: Antibacterial activity against Escherichia coli ATCC 25922 expressing qnrB gene and pBK-QnrB1 assessed as mutant prevention concentration
Escherichia coli [20] = experiment: Antibacterial activity against Escherichia coli ATCC 25922 expressing qnrS gene and pBK-QnrS1 assessed as mutant prevention concentration
Escherichia coli [21] = experiment: Antibacterial activity against Escherichia coli ATCC 25922 harboring GyrA S83L mutant assessed as mutant prevention concentration
Escherichia coli [22] = experiment: Antibacterial activity against qnrA gene expressing Escherichia coli ATCC 25922 harboring GyrA S83L mutant and pBK-QnrA1 assessed as mutant prevention concentration
Escherichia coli [23] = experiment: Antibacterial activity against qnrB gene expressing Escherichia coli ATCC 25922 harboring GyrA S83L mutant and pBK-QnrB1 assessed as mutant prevention concentration
Escherichia coli [24] = experiment: Antibacterial activity against qnrS gene expressing Escherichia coli ATCC 25922 harboring GyrA S83L mutant and pBK-QnrS1 assessed as mutant prevention concentration
Escherichia coli [25] = experiment: Antibacterial activity against Escherichia coli ATCC 25922 assessed as earliest time required to resistant colonies visible one step below mutant prevention concentration
Escherichia coli [26] = experiment: Antibacterial activity against Escherichia coli ATCC 25922 expressing qnrA gene and pBK-QnrA1 assessed as earliest time required to resistant colonies visible one step below mutant prevention concentration
Escherichia coli [27] = experiment: Antibacterial activity against Escherichia coli ATCC 25922 expressing qnrB gene and pBK-QnrB1 assessed as earliest time required to resistant colonies visible one step below mutant prevention concentration
Escherichia coli [28] = experiment: Antibacterial activity against Escherichia coli ATCC 25922 expressing qnrS gene and pBK-QnrS1 assessed as earliest time required to resistant colonies visible one step below mutant prevention concentration
Escherichia coli [29] = experiment: Antibacterial activity against Escherichia coli ATCC 25922 harboring GyrA S83L mutant assessed as earliest time required to resistant colonies visible one step below mutant prevention concentration
Escherichia coli [30] = experiment: Antibacterial activity against qnrA gene expressing Escherichia coli ATCC 25922 harboring GyrA S83L mutant and pBK-QnrA1 assessed as earliest time required to resistant colonies visible one step below mutant prevention concentration
Escherichia coli [31] = experiment: Antibacterial activity against qnrB gene expressing Escherichia coli ATCC 25922 harboring GyrA S83L mutant and pBK-QnrB1 assessed as earliest time required to resistant colonies visible one step below mutant prevention concentration
Escherichia coli [32] = experiment: Antibacterial activity against qnrS gene expressing Escherichia coli ATCC 25922 harboring GyrA S83L mutant and pBK-QnrS1 assessed as earliest time required to resistant colonies visible one step below mutant prevention concentration
Escherichia coli [33] = experiment: Antibacterial activity against Escherichia coli ATCC 25922 expressing qnrA gene and pBK-QnrA1 assessed as resistant colonies recovered one step below mutant prevention concentration
Outline: (§1)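 Resistant colonies recovered from Mueller-Hinton plates one concentration step below the MPC for each fluoroquinolone were retested for MIC. Mutants taken from plated concentrations closest to the MPC had the QRDRs of gyrA and parC analysed.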

Escherichia coli [34] = experiment: Antibacterial activity against Escherichia coli ATCC 25922 expressing qnrB gene and pBK-QnrB1 assessed as resistant colonies recovered one step below mutant prevention concentration; outline: as §1
Escherichia coli [35] = experiment: Antibacterial activity against Escherichia coli ATCC 25922 expressing qnrS gene and pBK-QnrS1 assessed as resistant colonies recovered one step below mutant prevention concentration; outline: as §1
Escherichia coli [36] = experiment: Antibacterial activity against Escherichia coli ATCC 25922 harboring GyrA S83L mutant assessed as resistant colonies recovered one step below mutant prevention concentration; outline: as §1
Escherichia coli [37] = experiment: Antibacterial activity against qnrB gene expressing Escherichia coli ATCC 25922 harboring GyrA S83L mutant and pBK-QnrB1 assessed as resistant colonies recovered one step below mutant prevention concentration; outline: as §1
Escherichia coli [38] = experiment: Antibacterial activity against qnrS gene expressing Escherichia coli ATCC 25922 harboring GyrA S83L mutant and pBK-QnrS1 assessed as resistant colonies recovered one step below mutant prevention concentration; outline: as §1

In the case of `COc1c(N2C[C@@H]3CCCN[C@@H]3C2)c(F)cc2c(=O)c(C(=O)O)cn(C3CC3)c12` [MOXIFLOXACIN], the MBC (Escherichia coli [1]) is reported as 0.5 mg/L (≈ 1.25 µM), the MIC (Escherichia coli [1]) is reported as 0.25 mg/L (≈ 0.623 µM) and the MBC (Escherichia coli [2]) is reported as 0.008 mg/L (≈ 0.0199 µM). It also gave an MIC (Escherichia coli [2]) of 0.008 mg/L (≈ 0.0199 µM), an MBC (Escherichia coli [3]) of 2 mg/L (≈ 4.98 µM) and an MIC (Escherichia coli [3]) of 1 mg/L (≈ 2.49 µM). It also gave an MBC (Escherichia coli [4]) of 0.5 mg/L (≈ 1.25 µM), an MIC (Escherichia coli [4]) of 0.5 mg/L (≈ 1.25 µM) and an MBC (Escherichia coli [5]) of 0.5 mg/L (≈ 1.25 µM). The MIC (Escherichia coli [5]) was 0.5 mg/L (≈ 1.25 µM), the MBC (Escherichia coli [6]) was 0.5 mg/L (≈ 1.25 µM) and the MIC (Escherichia coli [6]) was 0.5 mg/L (≈ 1.25 µM). The MBC (Escherichia coli [7]) was 0.5 mg/L (≈ 1.25 µM), the MIC (Escherichia coli [7]) was 0.5 mg/L (≈ 1.25 µM) and the MBC (Escherichia coli [8]) was 0.5 mg/L (≈ 1.25 µM). The MIC (Escherichia coli [8]) was 0.25 mg/L (≈ 0.623 µM), the MBC (Escherichia coli [9]) was 1 mg/L (≈ 2.49 µM) and the MIC (Escherichia coli [9]) was 0.25 mg/L (≈ 0.623 µM). The MBC (Escherichia coli [10]) was 0.25 mg/L (≈ 0.623 µM), the MIC (Escherichia coli [10]) was 0.25 mg/L (≈ 0.623 µM) and the MBC (Escherichia coli [11]) was 0.015 mg/L (≈ 0.0374 µM). It also gave an MIC (Escherichia coli [11]) of 0.008 mg/L (≈ 0.0199 µM), an MBC (Escherichia coli [12]) of 0.125 mg/L (≈ 0.311 µM) and an MBC (Escherichia coli [13]) of 0.25 mg/L (≈ 0.623 µM). For the same compound, the MIC (Escherichia coli [13]) was 0.25 mg/L (≈ 0.623 µM), the MBC (Escherichia coli [14]) was 4 mg/L (≈ 9.96 µM) and the MBC (Escherichia coli [15]) was 2 mg/L (≈ 4.98 µM). It also gave an MIC (Escherichia coli [15]) of 1 mg/L (≈ 2.49 µM), an MBC (Escherichia coli [16]) of 4 mg/L (≈ 9.96 µM) and an Activity (Escherichia coli [17]) of 2 µg/mL. For the same compound, the Activity (Escherichia coli [18]) was 8 µg/mL, the Activity (Escherichia coli [19]) was 4 µg/mL and the Activity (Escherichia coli [20]) was 4 µg/mL. It also gave an Activity (Escherichia coli [21]) of 4 µg/mL, an Activity (Escherichia coli [22]) of 16 µg/mL and an Activity (Escherichia coli [23]) of 32 µg/mL. For the same compound, the Activity (Escherichia coli [24]) was 32 µg/mL, the Time (Escherichia coli [25]) was 48 h and the Time (Escherichia coli [26]) was 24 h. The Time (Escherichia coli [27]) was 24 h, the Time (Escherichia coli [28]) was 24 h and the Time (Escherichia coli [29]) was 24 h. For the same compound, the Time (Escherichia coli [30]) was 24 h, the Time (Escherichia coli [31]) was 24 h and the Time (Escherichia coli [32]) was 24 h. The MIC (Escherichia coli [33]) was 0.5 mg/L (≈ 1.25 µM), the MIC (Escherichia coli [34]) was 0.5 mg/L (≈ 1.25 µM) and the MIC (Escherichia coli [35]) was 0.5 mg/L (≈ 1.25 µM). The MIC (Escherichia coli [36]) was 1 mg/L (≈ 2.49 µM), the MIC (Escherichia coli [37]) was 1 mg/L (≈ 2.49 µM) and the MIC (Escherichia coli [38]) was 1 mg/L (≈ 2.49 µM).
